Screening data as filed in PubChem BioAssay.
The list is not random: actives were taken first. Their share in the collection is about 2.7%.
OXTR ag: agonists of human oxytocin receptor; P30559; CHO-OTR cells, Fluo-8 calcium fluorescence; normalized: DMSO 0%, oxytocin 100%; activation, % at 3 µM; 320,000 tested, 0.32% active; AID 2435;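 active = activation above the mean of all tested compounds plus 3 SD, cutoff set per screening run, cut at about 20% in these data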;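 also: peak over basal fluorescence ratio from a 100 s FLIPR kinetic read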
OX1R antag-1: human HCRTR1 antagonism; O43613; CHO/OX1R cells, Fluo-8 calcium fluorescence, orexin A; inhibition, % at 5 µM; 330,000 tested, 0.43% active; AID 434989;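 active = inhibition above its plate's threshold, mean inhibition of all tested compounds on the plate plus 3 SD, cut at about 37% in these data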
V1R ag counter: V1a receptor agonism, counter-screen for OXTR agonists. 320,000 tested, 0.25% active. P37288. activation, % at 3 µM. CHO-V1R cells, Fluo-8 calcium fluorescence, agonist mode; 0% DMSO, 100% 3 nM vasopressin;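 active = activation above the mean activation of all tested compounds plus 3 SD, per screening run, cut at about 20% in these data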;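 also: signal is peak over basal fluorescence ratio across a 100 second FLIPR read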
Target sequence (P37288 whole entry, looked up): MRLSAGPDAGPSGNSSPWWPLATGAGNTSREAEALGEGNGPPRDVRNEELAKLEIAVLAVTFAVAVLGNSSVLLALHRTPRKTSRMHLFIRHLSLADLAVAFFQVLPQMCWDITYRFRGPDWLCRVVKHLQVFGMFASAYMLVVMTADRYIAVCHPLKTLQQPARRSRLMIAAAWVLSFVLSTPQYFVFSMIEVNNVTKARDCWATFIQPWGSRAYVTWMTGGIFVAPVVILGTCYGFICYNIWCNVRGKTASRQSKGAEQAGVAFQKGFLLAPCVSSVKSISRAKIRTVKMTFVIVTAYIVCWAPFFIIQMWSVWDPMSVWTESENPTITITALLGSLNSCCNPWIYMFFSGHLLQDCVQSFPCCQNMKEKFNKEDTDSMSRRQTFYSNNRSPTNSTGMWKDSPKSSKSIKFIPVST
OXTR potentiate: human OXTR potentiation | P30559 | CHO-OTR cells, Fluo-8 calcium fluorescence, potentiator mode; 0% = oxytocin EC15, 100% = EC100 | activation, % at 3 µM | 320,000 tested, 0.061% active | AID 2445;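 active = activation above that plate's cutoff, the mean activation of tested compounds plus 3 SD, cut at about 6.6% in these data, passing the limit was not always enough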
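Assay system: CHO-OTR cells, human receptor / Also added: oxytocin at about EC15, sub-maximal agonist stimulus / Dosing: single dose, 3.0 µM nominal final compound concentration / Incubation: 6 min pre-incubation, 100 s read / Technique: Fluo-8 calcium dye fluorescence / Read-out: % activation vs EC15 and EC100 oxytocin / Benchmarks: EC15 oxytocin low, 75 nM oxytocin high / Replicates: singlicate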
CHO parental Ca: counter-screen for OX1R antagonists: effect in parental CHO cells; inhibition, % at 5.6 µM; 330,000 tested, 0.63% active; parental CHO-K1, ATP-induced calcium, Fluo-8 fluorescence;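 active = inhibition above that plate's mean sample inhibition plus 3 SD, cut at about 26% in these data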
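Material – parental CHO cells · Reagent – ATP stimulus · Compound – single nominal dose of 5.6 µM per compound · Detection – Fluo-8 fluorescence · Read-out basis – percent inhibition of calcium signal · Controls – ATP-challenged DMSO wells low, unchallenged DMSO wells high · Repeats – no replicates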
OX1R antag-2: OX1R (human) antagonism; OX1R-expressing cells, FRET antagonist read-out; O43613; 330,000 tested, 1.8% active; inhibition, % at 6.6 µM; in the data active = inhibition mostly above about 38%, no sharp cut-off; inactive = mostly below about 40%
Hits are given with their value; 0 = inactive.

SMILES	OXTR ag	OX1R antag-1	V1R ag counter	OXTR potentiate	CHO parental Ca	OX1R antag-2
O=C(CSC1c2ccccc2-c2ccccc21)N/N=C/c1ccccc1O	0	0	0	0	0	60
O=C(C(Cc1ccccc1)NS(=O)(=O)c1cccc2nsnc12)N1CCC2(CC1)OCCO2 (stereo not drawn)	0	0	0	0	0	0
C1CC2NCCC3NCCC(N1)N32 (stereo not drawn)	0	0	0	0	0	0
CCNCCNc1ccc([N+](=O)[O-])c2cccnc12	0	0	0	0	0	41.8
CC(C)Sc1nnc([C@@H](N)Cc2c[nH]c3ccccc23)o1	0	0	0	0	0	40
O=c1[nH]c(O)c(N=Nc2ccc(SC(F)F)cc2)c(=O)[nH]1	0	0	0	0	0	42.0
COC(=O)C1=C(c2ccc(Cl)c(C(F)(F)F)c2)C[C@@H]2CC[C@H]1N2C(=O)NC1CCCCC1	0	0	0	0	0	0
O=C1CN(O)C(c2ccccc2Cl)=c2cc(Br)ccc2=N1	0	0	0	0	0	0
Cc1nc2ccccc2c(=O)n1-c1ccncc1	0	0	0	0	0	0
C=C1C(O)[C@@H]2O[C@]3(CC[C@H](/C=C/C(C)[C@@H]4CC(C)=CC5(O[C@H](C[C@@](C)(O)C(=O)O)CCC5O)O4)O3)CC[C@H]2O[C@@H]1C(O)CC(C)[C@H]1OC2(CCCCO2)CCC1C (stereo partly drawn)	0	0	0	0	0	50
C/C(=N\NC(N)=O)c1c(O)n(C)c(=O)n(C)c1=O	0	0	0	0	35	0
CCC(=NCc1ccc2c(c1)OCO2)c1c(O)n(C2CCCCC2)c(=O)[nH]c1=O	0	0	0	0	26	0
CCN(CC)S(=O)(=O)c1cc(NC(=O)C(C)N2CC=C(c3ccccc3)CC2)ccc1C (stereo not drawn)	0	0	0	0	43.1	0
NNc1n[nH]c(=S)n1N	0	0	0	0	0	61.3
CCN1C[C@]2(C)CC[C@H](O)[C@]34C1[C@H](C[C@H]23)[C@@]1(O)C[C@H](OC)[C@H]2C[C@@H]4[C@@H]1C2O (stereo partly drawn)	0	0	0	0	0	0
COC1=CC(=O)[C@]2(C=C1OC)OC[C@@H]1Oc3c(ccc4c3C=CC(C)(C)O4)C(=O)[C@@H]12	0	60	0	0	62	0
c1ccc(-c2cc(-c3ccccc3)[n+](-c3ccccc3)c(-c3ccccc3)c2)cc1	0	84	0	0	84	0
Cc1ccc(-c2cc(-c3ccccc3)cc(-c3ccccc3)[n+]2-c2ccccc2)cc1	0	71	0	0	74	0
CC(N)Cc1cn(Cc2ccccc2)c2ccccc12 (stereo not drawn)	0	0	0	0	0	0
Cc1ccc(N2C(=O)CC(=O)NC2=O)cc1Cl	0	0	0	0	0	0
COC1=CC(=O)O[C@@H](/C=C/c2ccccc2)C1	0	0	0	0	0	0
CC1CCN(S(=O)(=O)c2ccc(NN=C(C#N)C#N)cc2)CC1	0	0	0	0	0	101.0
CCCCCn1c(=O)c(C(=O)NC(C)c2ccccc2)c(O)c2ccccc21 (stereo not drawn)	0	0	0	0	0	0
CC(=O)OC1C=CC2[C@H]3Cc4ccc(O)c5c4[C@@]2(CCN3C)C1O5 (stereo partly drawn)	0	0	0	0	0	0
O=C(Nc1cccc(Cl)c1)OC1CN2CCC1CC2 (stereo not drawn)	0	0	0	0	46	0
O=C(O)C1Cc2ccccc2N2CCCC12 (stereo not drawn)	0	0	0	0	0	0
COC(=O)C1=C(c2ccc(F)cc2OCc2ccccc2)C[C@@H]2CC[C@H]1N2C(=O)NCCCc1ccccc1	0	0	0	0	0	0
Fc1ccc(C2=CCN(C(c3cccs3)c3nnnn3CCc3ccccc3)CC2)cc1 (stereo not drawn)	0	0	0	0	0	0
COC(=O)C1=C(c2cc3ccccc3o2)C[C@@H]2CC[C@H]1N2C(=O)NCc1cccc2ccccc12	0	0	0	0	0	69
